These results are taken from ChEMBL document CHEMBL1141265, “Flavonoids as opioid receptor ligands: identification and preliminary structure-activity relationships” (J Nat Prod, 2007).

The structures appear in SMILES notation. Activity calls are given as the source filed them. The calls are words filed in the database; no cut-off is given here.

Test [1] addresses Kappa-type opioid receptor (Homo sapiens) (UniProt P41145). Kind of test: Antagonist activity at human kappa opioid receptor expressed in CHO cells by [35S]GTP-gamma-S assay. In kind it is functional, cell-based. In outline:
(§1)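 Ke from rightward shift of the agonist concentration–response curve (DAMGO μ, DPDPE δ, U69,593 κ) by one fixed concentration of test compound; membranes from stably transfected CHO cells, 0.1 nM [35S]GTPγS, 10 μM GDP, 50 mM HEPES pH 7.4, 1 h room temperature, duplicates, filtration then scintillation counting; EC50s by three-parameter logistic fit, Ke = [L]/[(A′/A) − 1].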
In general terms: GTPγS resists hydrolysis and so accumulates on activated G proteins.

Test [2] is described as follows: Selectivity for antagonist activity at human delta opioid receptor to kappa opioid receptor expressed in CHO cells by [35S]GTP-gamma-S assay. It is filed as functional.
Test [3] addresses Mu-type opioid receptor (Homo sapiens) (UniProt P35372). Nature of the test: Antagonist activity at human mu opioid receptor expressed in CHO cells by [35S]GTP-gamma-S assay. It is filed as functional, cell-based.
Test [4] deals with T1, Delta-type opioid receptor (Homo sapiens, UniProt P41143). Kind of test: Antagonist activity at human delta opioid receptor expressed in CHO cells by [35S]GTPgammaS assay. In kind it is functional, cell-based. In outline: as §1
T1 sequence (P41143 whole entry): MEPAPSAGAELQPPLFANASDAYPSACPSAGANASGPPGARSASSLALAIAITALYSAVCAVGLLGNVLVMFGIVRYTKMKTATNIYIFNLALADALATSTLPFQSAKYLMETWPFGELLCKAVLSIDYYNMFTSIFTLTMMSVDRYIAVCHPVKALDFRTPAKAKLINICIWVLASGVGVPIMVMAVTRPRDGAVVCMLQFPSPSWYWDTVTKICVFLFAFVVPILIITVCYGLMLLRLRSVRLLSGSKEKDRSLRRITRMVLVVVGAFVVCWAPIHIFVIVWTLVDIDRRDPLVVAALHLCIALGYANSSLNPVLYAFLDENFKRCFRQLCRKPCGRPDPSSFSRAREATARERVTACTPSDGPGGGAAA
Test [5] is described as follows: Selectivity for antagonist activity at human mu opioid receptor to kappa opioid receptor expressed in CHO cells by [35S]GTP-gamma-S assay. In kind it is functional.
Test [6] in a line: Agonist activity at opioid receptor relative to U69,593. In kind it is functional.
For test [7], the target named is Mu-type opioid receptor (Homo sapiens) (UniProt P35372). Kind of test: Intrinsic activity at human […] mu receptor expressed in CHO cells upto 10 uM by [35S]GTP-gamma-S assay. It is filed as functional, cell-based. In outline:
(§2)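 Screened at 10 μM for agonist or inverse-agonist activity on CHO membrane homogenates expressing human δ, κ or μ receptor; 0.1 nM [35S]GTPγS, 1 μM GDP, 50 mM HEPES pH 7.4, 1 h room temperature, duplicates; bound label separated by vacuum filtration over GF-B, scintillation counted, normalized to vehicle basal binding; subtype-selective agonist run as positive control.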

Test [8] addresses Kappa-type opioid receptor (Homo sapiens) (UniProt P41145). Nature of the test: Intrinsic activity at human kappa opioid receptor expressed in CHO cells upto 10 uM by [35S]GTP-gamma-S assay. It is filed as functional, cell-based. The method, boiled down: as §2
Test [9] addresses T1, Delta-type opioid receptor. Nature of the test: Intrinsic activity at human delta opioid receptor expressed in CHO cells upto 10 uM by [35S]GTP-gamma-S assay. It is filed as functional, cell-based. In outline:
as §2

Test [10] deals with T1, Delta-type opioid receptor. Kind of test: Binding affinity to delta opioid receptor.
A short description of test [11]: Binding affinity to opiate receptor.

Mu-type opioid receptor (Homo sapiens), sequence (P35372 whole entry): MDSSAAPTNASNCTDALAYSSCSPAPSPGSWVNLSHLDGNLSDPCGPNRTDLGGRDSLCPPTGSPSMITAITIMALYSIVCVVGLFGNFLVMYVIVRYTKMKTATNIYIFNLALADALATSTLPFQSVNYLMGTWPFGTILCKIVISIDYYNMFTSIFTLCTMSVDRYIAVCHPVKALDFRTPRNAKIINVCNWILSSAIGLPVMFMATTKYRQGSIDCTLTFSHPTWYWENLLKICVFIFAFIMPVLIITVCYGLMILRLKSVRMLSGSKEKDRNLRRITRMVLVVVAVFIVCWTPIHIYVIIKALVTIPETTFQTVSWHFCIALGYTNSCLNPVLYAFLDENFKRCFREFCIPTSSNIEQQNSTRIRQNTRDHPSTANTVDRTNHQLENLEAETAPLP
Kappa-type opioid receptor (Homo sapiens), sequence (P41145 whole entry): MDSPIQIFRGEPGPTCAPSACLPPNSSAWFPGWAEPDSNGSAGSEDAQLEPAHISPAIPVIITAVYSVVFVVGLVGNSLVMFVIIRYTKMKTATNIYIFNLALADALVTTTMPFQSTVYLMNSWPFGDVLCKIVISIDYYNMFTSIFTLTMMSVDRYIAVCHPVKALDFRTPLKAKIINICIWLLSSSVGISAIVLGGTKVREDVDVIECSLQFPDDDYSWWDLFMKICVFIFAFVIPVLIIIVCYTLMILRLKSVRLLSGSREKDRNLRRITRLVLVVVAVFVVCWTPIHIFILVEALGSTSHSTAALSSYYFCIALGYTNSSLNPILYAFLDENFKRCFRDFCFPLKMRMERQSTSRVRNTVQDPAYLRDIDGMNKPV

As to `O=c1cc(-c2ccc(O)cc2)oc2cc(O)ccc12`, the Ke came to 1610 nM in test [1], 480 nM in test [3] and 2090 nM in [4]. The “Ratio Ki” value in test [2] was 1.3. Also, in test [5], the Antagonist selectivity ratio was 0.3.

As for `COc1ccc([C@@H]2CC(=O)c3c(O)cc(O)cc3O2)cc1O`, the Ke in [1], in test [3] and in test [4] was greater than 10000 nM each time.

For `Oc1cc(O)c2c(c1)O[C@H](c1ccc(O)c(O)c1)[C@H](O)C2`, the Intrinsic activity entry in [6] is “inactive”.

As for `O=C1CC(c2ccc(O)cc2)Oc2ccccc21` (stereo not drawn) [4'-HYDROXY-FLAVANONE], the Ke came to 550 nM in [1], 590 nM in test [3] and 3490 nM in test [4]. Further, the “Ratio Ki” value in test [2] was found to be 6.3. Moreover, the Antagonist selectivity ratio in test [5] stood at 1.1.

As for `Oc1cc(O)c2c(c1)O[C@@H](c1ccc(O)c(O)c1)[C@@H](O)C2` [(+)-EPICATECHIN], in test [6], the Intrinsic activity result was “inactive”. The results for the Ke in [1], in test [3] and in [4] were 5810 nM, 3020 nM and 2170 nM, respectively. The “Ratio Ki” value in test [2] is given as 0.37. Also, in [5], the Antagonist selectivity ratio was 0.52.

Turning to `O=C1c2c(O)cc(O)cc2O[C@H](c2ccc(O)c(O)c2)[C@H]1O` [(+)-TAXIFOLIN], the Ke in test [1] was 3280 nM; in test [3], 3070 nM; in [4], 3820 nM. Further, the “Ratio Ki” value in test [2] worked out at 1.2. In addition, the Antagonist selectivity ratio in [5] was 0.93.

For the molecule `O=C(O[C@@H]1Cc2c(O)cc(O)cc2O[C@H]1c1ccc(O)c(O)c1)c1cc(O)c(O)c(O)c1` [(-)-CATECHINGALLATE], the Ke in [1] came out at 220 nM; in test [3], 210 nM; in test [4], 950 nM. Also, the Intrinsic activity entry in [7], in test [8] and in test [9] was “inactive” throughout. Further, the “Ratio Ki” value in [2] is 4.3. Also, the Antagonist selectivity ratio in test [5] amounted to 0.95.

`Oc1cc(O)c2c(c1)O[C@@H](c1ccc(O)c(O)c1)[C@H](O)C2` [(-)-CATECHIN]: in test [6], the maximal effect (Emax) (in general, the maximal effect, on the per cent scale that the assay sets) stood at 18%. Also, the Ke in test [1] came to 3600 nM; in [3], 2400 nM; in [4], 1770 nM. Moreover, in test [2], the “Ratio Ki” value was found to be 0.49. Besides, in [5], the Antagonist selectivity ratio is 0.67.

Turning to `O=c1cc(-c2ccc(O)c(-c3c(O)cc(O)c4c(=O)cc(-c5ccc(O)cc5)oc34)c2)oc2cc(O)cc(O)c12` [AMENTOFLAVONE], the Ke is 490 nM in test [1], greater than 10000 nM in [3] and 6000 nM in test [4]. Besides, the Intrinsic activity result in test [7], in [8] and in [9] was “inactive” each time. Moreover, in [2], the “Ratio Ki” value amounted to 12. Moreover, the inhibitory constant (Ki) (in general, the dissociation constant of the complex between target and ligand, obtained from inhibition or displacement) in test [10] is 36 nM. Besides, the Antagonist selectivity ratio in [5] is on record as greater than 20.

For the molecule `O=c1cc(-c2ccc(O)cc2)oc2cc(O)cc(O)c12` [APIGENIN], the Ke in [1] was found to be 410 nM; in [3] it was 410 nM; in test [4] it was 970 nM. For the same molecule, the Intrinsic activity entry in test [7], in test [8] and in test [9] was “inactive” in each case. In addition, in test [2], the “Ratio Ki” value worked out at 2.4. The Antagonist selectivity ratio in [5] turned out to be 1.

As for `Oc1cc(O)c2c(c1)O[C@H](c1ccc(O)c(O)c1)[C@@H](O)C2` [CIANIDANOL], the Intrinsic activity result in test [6] was “inactive”. Further, the Ke was 320 nM in test [1], greater than 10000 nM in test [3] and 1180 nM in test [4]. For the same molecule, the entries for the “Ratio pKi” value in test [2] and in [5] were 3.7 and greater than 31, respectively.

For the molecule `O=C(O[C@@H]1Cc2c(O)cc(O)cc2O[C@@H]1c1ccc(O)c(O)c1)c1cc(O)c(O)c(O)c1` [EPICATECHIN GALLATE], the IC50 – broadly, the concentration needed to halve the response being measured – in test [11] amounted to 36 nM. Also, the Ke amounted to 1900 nM in [1], 1500 nM in test [3] and 1700 nM in test [4]. Also, the Intrinsic activity result in test [7], in test [8] and in test [9] was “inactive” in each case. For the same molecule, in test [2], the “Ratio Ki” value is recorded as 0.89. For the same molecule, in test [5], the Antagonist selectivity ratio is 0.79.

In the case of `Oc1cc(O)c2c(c1)O[C@H](c1cc(O)c(O)c(O)c1)[C@H](O)C2` [EPIGALLOCATECHIN], the figures for the Ke in test [1], in test [3] and in test [4] were 250 nM, 300 nM and 1990 nM, respectively. The Intrinsic activity result in test [7], in test [8] and in test [9] was “inactive” each time. For the same molecule, in test [2], the “Ratio Ki” value turned out to be 8. In addition, in test [5], the Antagonist selectivity ratio came to 1.2.

`O=c1c(O[C@@H]2O[C@H](CO)[C@H](O)[C@H](O)[C@H]2O)c(-c2ccc(O)c(O)c2)oc2cc(O)cc(O)c12` [HYPEROSIDE]: the Ke was 340 nM in test [1], 390 nM in test [3] and 9070 nM in test [4]. Further, the “Ratio Ki” value in test [2] was 27. Also, the Antagonist selectivity ratio in test [5] was found to be 1.1.

Regarding `CC(C)[C@@H](CN1CC[C@@](C)(c2cccc(O)c2)[C@@H](C)C1)NC(=O)[C@H]1Cc2ccc(O)cc2CN1` [JDTIC], in [2], the “Ratio Ki” value is 3800. In [5], the Antagonist selectivity ratio came to 1250.

In the case of `O=C1C[C@@H](c2ccc(O)cc2)Oc2cc(O)cc(O)c21` [NARINGENIN], the Ke in test [1] stood at 1700 nM; in test [3] it was 2300 nM; in [4] it was 3680 nM. The “Ratio Ki” value in [2] was 2.2. Also, the Antagonist selectivity ratio in test [5] was 1.4.

Regarding `Oc1ccc2c3c1O[C@H]1c4[nH]c5c(c4C[C@@]4(O)[C@@H](C2)N(CC2CC2)CC[C@]314)C[C@@]1(O)[C@H]2Cc3ccc(O)c4c3[C@@]1(CCN2CC1CC1)[C@H]5O4` [NORBINALTORPHIMINE], the “Ratio Ki” value in [2] was 580. The Antagonist selectivity ratio in test [5] was determined as 520.
